Measurements from ChEMBL document CHEMBL1155202, “Synthesis and anticancer activity of novel 3,4-diarylthiazol-2(3H)-ones (imines)” (Bioorg Med Chem Lett, 2009).
Blank lines part the entries; values can stand above or below the compound they belong to.

Experiments:
CCRF-CEM = experiment: Anticancer activity against human CCRF-CEM cells after 72 hrs; assay type: functional, cell-based
Procedure, shortened: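 CEM human leukemia cells were exposed to compounds. IC50 was defined as the concentration required to inhibit 50% of cell proliferation.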

Bel-7402 = experiment: Anticancer activity against human Bel7402 cells after 72 hrs; assay type: functional, cell-based; settings: Bel-7402, 72 h
Procedure, shortened: (§1)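 Solid human tumour lines (liver Bel-7402, HepG2, SMMC-7721; breast MCF-7; pancreatic SW-1990; colon HCT116) were exposed to compounds. IC50 was taken as the concentration inhibiting 50% of cell proliferation. CA-4 served as positive control.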

HepG2 [1] = experiment: Anticancer activity against human HepG2 cells after 72 hrs; assay type: functional, cell-based; settings: HepG2, 72 h; procedure, shortened: as §1
SMMC-7721 = experiment: Anticancer activity against human SMMC7721 cells after 72 hrs; assay type: functional, cell-based; settings: SMMC-7721, 72 h; procedure, shortened: as §1
MCF7 = experiment: Anticancer activity against human MCF7 cells after 72 hrs; assay type: functional, cell-based; settings: MCF7, 72 h; procedure, shortened: as §1
SW1990 = experiment: Anticancer activity against human SW1990 cells after 72 hrs; assay type: functional, cell-based; settings: SW1990, 72 h; procedure, shortened: as §1
HCT-116 = experiment: Anticancer activity against human HCT116 cells after 72 hrs; assay type: functional, cell-based; settings: HCT-116, 72 h; procedure, shortened: as §1
HepG2 [2] = experiment: Cell cycle arrest in human HepG2 cells assessed as increase in G2/M phase cells after 20 hrs by flow cytometry using propidium iodide staining; assay type: functional, cell-based; settings: for EC50: HepG2, 20 h
Procedure, shortened: (§2)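 HepG2 cells were left untreated or treated with compounds across a dose range for 20 h at 37 °C. CA-4 served as positive control. Cell-cycle phase distribution (G1, S, G2/M fractions) was then analysed by flow cytometry.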

HepG2 [3] = experiment: Cell cycle arrest in human HepG2 cells assessed as decrease in S phase cells after 20 hrs by flow cytometry using propidium iodide staining; assay type: functional, cell-based; procedure, shortened: as §2
HepG2 [4] = experiment: Cell cycle arrest in human HepG2 cells assessed as decrease in G1 phase cells after 20 hrs by flow cytometry using propidium iodide staining; assay type: functional, cell-based; procedure, shortened: as §2
HepG2 [5] = experiment: Ratio of Compound EC50 to Combrestatin A4 EC50 for cell cycle arrest in human HepG2 cells assessed as increase in G2/M phase cells after 20 hrs by flow cytometry using propidium iodide staining; assay type: functional

SMILES: COc1ccc(/C=C\c2cc(OC)c(OC)c(OC)c2)cc1O [COMBRETASTATIN A4]
IC50 (Bel-7402): 1.72 µM
IC50 (HepG2 [1]): 0.006 µM
IC50 (SMMC-7721): 0.29 µM
IC50 (MCF7): 0.03 µM
IC50 (SW1990): 0.25 µM
IC50 (HCT-116): 0.006 µM
IC50 (CCRF-CEM): 0.002 µM
EC50 (HepG2 [2]): < 0.03 µM

SMILES: COc1ccc(-c2csc(=N)n2-c2ccc(OC)cc2)cc1
IC50 (CCRF-CEM): > 20 µM

SMILES: COc1ccc(-c2csc(=O)n2-c2cc(OC)c(OC)c(OC)c2)cc1[N+](=O)[O-]
IC50 (CCRF-CEM): 8.2 µM

SMILES: COc1ccc(-c2csc(=O)n2-c2cc(OC)c(OC)c(OC)c2)cc1N
IC50 (Bel-7402): 3.3 µM
IC50 (HepG2 [1]): 4.5 µM
IC50 (SMMC-7721): 7.4 µM
IC50 (MCF7): 4.4 µM
IC50 (SW1990): 20.3 µM
IC50 (HCT-116): 3.4 µM
IC50 (CCRF-CEM): 0.24 µM
Activity (HepG2 [2]): Dose-dependent effect
EC50 (HepG2 [2]): 3.89 µM
Activity (HepG2 [3]): Dose-dependent effect
Activity (HepG2 [4]): Dose-dependent effect
Ratio EC50 (HepG2 [5]): 130

SMILES: COc1ccc(-n2c(-c3cc(OC)c(OC)c(OC)c3)csc2=O)cc1N
IC50 (CCRF-CEM): 10.1 µM

SMILES: COc1ccc(-c2csc(=N)n2-c2cc(OC)c(OC)c(OC)c2)cc1
IC50 (CCRF-CEM): 1.5 µM

SMILES: COc1ccc(-n2c(-c3cc(OC)c(OC)c(OC)c3)csc2=O)cc1[N+](=O)[O-]
IC50 (CCRF-CEM): 2.7 µM

Next, values leading:

IC50 (CCRF-CEM): 13.2 µM
SMILES: COc1ccc(-n2c(-c3cc(OC)c(OC)c(OC)c3)csc2=N)cc1

IC50 (CCRF-CEM): 1.8 µM
SMILES: COc1ccc(-c2csc(=O)n2-c2cc(OC)c(OC)c(OC)c2)cc1

IC50 (Bel-7402): 23.4 µM
IC50 (HepG2 [1]): 96 µM
IC50 (SMMC-7721): 118 µM
IC50 (MCF7): 52.5 µM
IC50 (SW1990): 56.7 µM
IC50 (HCT-116): 85.1 µM
IC50 (CCRF-CEM): 0.12 µM
EC50 (HepG2 [2]): > 250 µM
SMILES: COc1ccc(-c2c(Cl)sc(=O)n2-c2cc(OC)c(OC)c(OC)c2)cc1N

IC50 (CCRF-CEM): 13.8 µM
SMILES: COc1ccc(-n2c(-c3cc(OC)c(OC)c(OC)c3)c(Cl)sc2=O)cc1

IC50 (CCRF-CEM): > 20 µM
SMILES: COc1ccc(-c2c(Cl)sc(=O)n2-c2cc(OC)c(OC)c(OC)c2)cc1

IC50 (CCRF-CEM): 16.2 µM
SMILES: COc1ccc(-n2c(-c3cc(OC)c(OC)c(OC)c3)c(Cl)sc2=O)cc1N

IC50 (CCRF-CEM): 7.5 µM
SMILES: COc1ccc(-c2c(Cl)sc(=O)n2-c2cc(OC)c(OC)c(OC)c2)cc1[N+](=O)[O-]

IC50 (CCRF-CEM): > 20 µM
SMILES: COc1ccc(-n2c(-c3cc(OC)c(OC)c(OC)c3)c(Cl)sc2=O)cc1[N+](=O)[O-]

IC50 (CCRF-CEM): 14.9 µM
SMILES: COc1ccc(-n2c(-c3cc(OC)c(OC)c(OC)c3)csc2=O)cc1
